# Screening data as filed in PubChem BioAssay.
# aDG glyco up – alpha-DG glycosylation activation; activation, % at 10 µM; Pro5-aDG cells, alpha-DG glycosylation AlphaScreen (IIH6); 0% Pro5, 100% B10-LARGE cell signal; actives 0.22% (n = 360,000);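 active = activation of at least 8% versus controls, or a plate z-score of at least 8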;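 note: Pro5 are CHO cells carrying HIG-tagged alpha-DG that lacks glycosylation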
# Lipid droplet – modulators of hepatic lipid droplet formation; inhibition, % at 6.5 µM; AML12 mouse hepatocytes, oleate lipid droplets, BODIPY imaging; actives 0.4% (n = 240,000);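 active = lipid droplet intensity inhibited by at least 50%, with more than 500 cells counted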
#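 Assay system: AML12 mouse liver cells | Compound: 6.5 µM single-point dosing | Schedule: Overnight exposure | Technique: Fluorescence imaging, 20x objective, two fields per well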
# V-ATPase pHluor – regulators of yeast V-ATPase proton transport | S. cerevisiae, pHLuorin cytosolic pH fluorescence | response, % at 10 µM | actives 0.37% (n = 350,000) | AID 504577; in the data active = response mostly above about 7.3%, no sharp cut-off; inactive = mostly below about 5.4%; note: actives read high
# ADAM17 inh – ADAM17 inhibition, QFRET primary screen | P78536 | recombinant ADAM17, EDANS/DABCYL FRET peptide cleavage | inhibition, % at 6.95 µM | actives 0.83% (n = 370,000) | AID 720648;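 active = inhibition above the mean of compounds lying between control limits plus 3 SD, set per campaign, cut at about 8.5% in these data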
# Target sequence (P78536 215-824 limits assumed): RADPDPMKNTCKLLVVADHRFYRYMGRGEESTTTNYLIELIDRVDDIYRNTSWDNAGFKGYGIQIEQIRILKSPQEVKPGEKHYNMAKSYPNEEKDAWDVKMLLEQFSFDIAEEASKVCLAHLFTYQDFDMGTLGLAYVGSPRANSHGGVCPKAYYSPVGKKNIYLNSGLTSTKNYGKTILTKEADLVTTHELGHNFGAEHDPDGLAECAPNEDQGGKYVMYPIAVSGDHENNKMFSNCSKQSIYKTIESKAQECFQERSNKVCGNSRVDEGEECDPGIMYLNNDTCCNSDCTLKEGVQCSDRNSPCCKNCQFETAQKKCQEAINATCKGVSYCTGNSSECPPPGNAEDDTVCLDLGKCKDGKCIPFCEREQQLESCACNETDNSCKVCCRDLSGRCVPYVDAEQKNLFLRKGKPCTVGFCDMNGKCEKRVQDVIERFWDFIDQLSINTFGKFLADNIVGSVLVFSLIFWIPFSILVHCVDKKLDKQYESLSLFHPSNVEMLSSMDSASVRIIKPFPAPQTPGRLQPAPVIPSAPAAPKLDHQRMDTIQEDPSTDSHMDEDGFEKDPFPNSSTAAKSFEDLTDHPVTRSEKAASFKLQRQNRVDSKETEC
# ADAM10 inh – inhibitors of human ADAM10; recombinant ADAM10, EDANS/DABCYL FRET peptide cleavage, 3 h; inhibition, % at 7 µM; O14672; actives 0.62% (n = 370,000);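 active = inhibition above a per-campaign cutoff equal to the mean of compounds falling between control-based bounds plus 3 SD, cut at about 20% in these data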
# MPTP inh – inhibitors of mitochondrial permeability transition pore; isolated mouse mitochondria, Ca2+ swelling absorbance, 30 min; inhibition, % at 10 µM; actives 1.4% (n = 360,000);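 active = inhibition of 50% or more, scaled per plate between neutral and stimulator controls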
# Rh123 counter – Rhodamine 123 counter-screen of mitochondrial pore hits; isolated mitochondria, membrane potential, Rhodamine 123 fluorescence; actives 78% (n = 5,000); shares compounds with MPTP inh; inhibition, % at 10 µM; in the data active = inhibition above about 22%
# MPTP abs DR – MPTP inhibition, dose response swelling confirmation; shares compounds with MPTP inh; isolated mitochondria swelling, absorbance; AID 651561; actives 58% (n = 780); IC50, µM; in the data active = IC50 below about 20 µM
# MPTP cs DR – MPTP inhibitor counter-screen activity, dose response; actives 49% (n = 780); isolated mitochondria counterscreen, fluorescence read-out; AID 651564; IC50, µM; shares compounds with MPTP inh; in the data active = IC50 below about 80 µM
# Numbers stand for hits; n = inactive; u = inconclusive; x = no result given. Compounds with a hit are over-represented: about 3.1% of the library has one in this group of screens.
SMILES,aDG glyco up,Lipid droplet,V-ATPase pHluor,ADAM17 inh,ADAM10 inh,MPTP inh,Rh123 counter,others
O=C(NCc1c(F)cccc1F)C1CCC(CNS(=O)(=O)c2cccc3cccnc23)CC1 (stereo unspecified),x,x,x,n,n,x,x,
C=CCn1c(SCC(=O)c2ccc(-c3ccccc3)cc2)nnc1-c1ccc(OC)cc1,x,x,x,n,n,x,x,
O=C(N/N=C/c1cccc(C(F)(F)F)c1)c1ccccc1O,n,n,n,n,n,65,55,
CC(C)CNS(=O)(=O)c1cc(C(=O)OCC(=O)c2ccc3c(c2)OCCO3)c(Cl)cc1Cl,n,n,n,n,n,n,x,
CCN(C[C@H]1N[C@@](Cc2ccccc2)(C(=O)OC)[C@H]2C(=O)N(Cc3ccccc3)C(=O)[C@@H]12)C(=O)Nc1ccc(F)cc1,n,x,n,n,n,n,x,
CCc1cccc(C)c1NC(=O)CSc1nnc(-c2cc3cc(Br)ccc3o2)n1CC,n,n,n,n,n,92.4,84.1,
CCN(CC)C(=S)Nc1ccc(Cl)c(Cl)c1,n,n,n,n,n,71.4,58.6,
Cc1ccc(S(=O)(=O)Nc2ccc(N(C)C)cc2)cc1,n,n,n,n,n,n,x,
CN(C)c1cccc(/C=C2\CC3(OC(=O)c4ccccc4)CCCN2C3)c1 (stereo unspecified),x,x,x,n,n,x,x,
Cc1cc(=O)[nH]c(SCC(=O)/C=C2\N(C)c3ccccc3C2(C)C)n1,n,n,n,n,n,89,53,
CCCCNS(=O)(=O)c1ccc(S(=O)(=O)NCc2ccncc2)cc1,n,n,n,n,n,80,70,
COC(=O)c1cc(NC(=O)Nc2ccccc2)ccc1Cl,n,n,n,n,n,75.9,83.3,
CCCCNC(=O)c1sc(=S)n2c1[nH]c(=O)c1ccc(C(=O)NCCc3ccc(OC)c(OC)c3)cc12,n,n,n,x,x,n,x,
CCc1ccccc1NC(=O)C1CCC(=O)N(c2ccc(OC)cc2)C1c1ccc(OC)cc1 (stereo unspecified),x,x,x,n,n,x,x,
O=C(NCCc1ccccc1)Nc1ccc(Cl)cc1,n,n,n,n,n,76,72,
CCCCCOc1ccc(Br)cc1/C(C)=N/NC1=NCCN1,n,u,n,n,n,93,24,
COc1cc(/C=C/C(=O)c2ccccc2)cc(OC)c1OC,x,x,x,n,n,x,x,
COC(=O)c1cc(-c2ccc(OC)c(OC)c2)c(=O)n2c1CCC2,x,x,x,n,n,x,x,
O=C1N2CCc3ccccc3C2CS(=O)(=O)N1Cc1ccc(F)cc1 (stereo unspecified),x,x,x,n,n,x,x,
CCn1c(=O)n(CC)c2cc(S(=O)(=O)Nc3ccccc3C)c(C)cc21,n,n,n,n,n,n,x,
CCOC(=O)C1=NOC(C(C)=O)(C(=O)NC2CCCC2)C1 (stereo unspecified),x,x,x,n,n,x,x,
O=C(C[n+]1cnn(CC(=O)c2ccc(Cl)cc2Cl)c1)c1ccc([N+](=O)[O-])cc1,n,n,n,n,n,58,n,MPTP abs DR=7.1;MPTP cs DR=n
O=C(CSc1nc2cc(Cl)c(Cl)cc2[nH]1)c1ccc2c(c1)OCO2,n,n,n,n,n,78,73,
Nc1nonc1C(=O)NCCNCc1cc(Br)ccc1OCc1ccc(F)cc1,n,x,n,n,n,65,72,
CCOc1ccc(NC(=O)Nc2cc(OCC(F)(F)F)cc(OCC(F)(F)F)c2)cc1,n,n,n,n,n,80.4,70.5,
SMILES,aDG glyco up,Lipid droplet,V-ATPase pHluor,ADAM17 inh,ADAM10 inh,MPTP inh,Rh123 counter,others
Cc1sc2nc(COC(=O)CNC(=O)c3ccccc3Cl)[nH]c(=O)c2c1C,x,x,x,n,n,x,x,
O=C(N1CCC(n2nc(-c3ccccc3)oc2=O)CC1)C1(c2ccccc2)CCCC1,x,x,x,n,n,x,x,
CN(C)S(=O)(=O)c1ccc(NC(=O)c2ccc(Br)o2)cc1,n,n,n,x,x,n,x,
CCCC1CCC2(CC1)CCC2OC(=O)Nc1c(OC)cccc1OC (stereo unspecified),x,x,x,n,n,x,x,
COc1ccc(S(=O)(=O)NNC(=O)C2Cc3c(ccc4ccccc34)O2)cc1 (stereo unspecified),n,x,n,n,n,80,54,
Fc1ccc(Nc2nc(N3CCOCC3)nc(N3CCOCC3)n2)cc1Cl,n,n,n,n,n,n,x,
COc1ccc(NC(=O)O/N=C/c2ccccc2)cc1,n,n,n,n,n,n,x,
O=C(NCCc1cccc(F)c1)c1cc2ccccn2n1,x,x,x,n,n,x,x,
NCCCC[C@H]1CN=C(N)N1CCCCC1CCCCC1,n,x,n,n,n,74,n,MPTP abs DR=n;MPTP cs DR=n
CN(Cc1ccccc1)C(=O)c1[nH]cnc1C(=O)Nc1ccccc1,n,x,n,n,n,n,x,
COc1cc(C=Nn2c(-c3cc(C)[nH]n3)n[nH]c2=S)cc(Br)c1O,x,x,x,n,n,x,x,
CC(=O)c1ccc(NC(=O)C2=CC(c3ccc4c(c3)OCO4)=NS(=O)(=O)N2C)cc1,n,n,n,n,n,n,x,
CCC(=O)N1CCc2cc(S(=O)(=O)Nc3ccc4c(c3)OCCO4)ccc21,n,n,n,n,n,81,58,
C[C@@H]1COc2cc(N3CCCC3)ccc2S(=O)(=O)N1C,x,x,x,n,n,x,x,
CC(=O)N1N=C(c2ccc(Cl)cc2)CC1c1ccc([N+](=O)[O-])cc1 (stereo unspecified),n,n,n,n,n,n,x,
COc1cccc(OCC(=O)Nc2cc(Cl)ccc2Oc2ccccc2)c1,n,n,n,n,n,n,x,
CCCCOc1ccc(CSCCNC(=S)Nc2ccccc2)cc1,n,n,n,n,n,97,95,
S=C(NCCc1ccccc1)NCCc1ccccc1,n,n,n,n,n,n,x,
CCN(C(=O)[C@@H](C)[C@@H](O)c1ccc2ccccc2c1)c1ccccc1,x,x,x,n,n,x,x,
CS(=O)(=O)NCCCNc1ccc(C(F)(F)F)cc1[N+](=O)[O-],n,n,n,n,n,n,x,
COc1ccc(/C=C2/Sc3ccc(C(=O)NCCN4CCCCCC4)cc3NC2=O)cc1,n,n,n,n,n,87,n,MPTP abs DR=14;MPTP cs DR=40
CC1=NN(c2ccccc2)C(=O)/C1=C\c1ccc(Oc2ccc([N+](=O)[O-])cc2[N+](=O)[O-])cc1,n,n,n,n,n,80,70,
COc1ccc(Nc2nnc(SC(C(=O)Nc3cc(C)ccc3C)c3ccccc3)s2)cc1 (stereo unspecified),n,n,n,n,n,n,x,
CCOC(=O)c1sc(NC(=O)CSc2n[nH]c(-c3ccc(Cl)cc3Cl)n2)c(C#N)c1C,n,x,n,n,n,83,83,
CCOC(=O)c1sc(NC(=O)c2cc(-c3ccccc3C)nc3ccccc23)c(C#N)c1C,n,n,n,n,n,112,87,
